Consider one molecule from ChEMBL document CHEMBL4138193, “Novel indole and triazole based hybrid molecules exhibit potent anti-adipogenic and antidyslipidemic activity by activating Wnt3a/β-catenin pathway” (Eur J Med Chem, 2018).

Active and inactive are the calls of the source. The calls are words filed in the database; no cut-off is given here.

For test [1], the species on record is Mus musculus. Kind of test: Activation of Wnt3a/beta-catenin in mouse 3T3L1 cells assessed as induction of TCF1 expression at 20 uM after 16 to 24 hrs by Western blot analysis. The format is cell-based.
Test [2] relates to 3T3-L1. Kind of test: Anti-adipogenic activity in mouse 3T3L1 cells assessed as reduction in lipid accumulation at early differentiation stage at 20 uM measured up to 3 days by Oil Red O staining based leica microscopy. The format is functional, cell-based. In outline:
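3T3-L1 or C3H10T1/2 cells given 20 µM compound in differentiation media for varied time periods, then stained with Oil red O. Imaged by microscopy at 10x, representative of three independent experiments.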

The species named for test [3] is Mus musculus. Kind of test: Activation of Wnt3a/beta-catenin in differentiated mouse 3T3L1 cells assessed as upregulation of phosphorylated beta-catenin expression at 20 uM after 16 to 24 hrs in presence of beta-catenin/TCF complex inhibitor FH353 by Western blot analysis. In short, it runs like this: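 Confluent 3T3-L1 cells given differentiation media (IBMX/insulin/dexamethasone) with 20 µM compound, with or without the β-catenin/TCF inhibitor FH353 (10 µM). Proteins isolated at 16 and 24 h and Western blotted after SDS-PAGE and nitrocellulose transfer. Blocking in 5% milk/TBS-T, primary antibody overnight at 4 °C, chemiluminescent detection, β-actin control, three independent experiments.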

For test [4], the species on record is Homo sapiens. Kind of test: Anti-adipogenic activity in human differentiated MSC assessed as reduction in lipid accumulation at 5 to 20 uM after 20 mins by Oil Red O absorbance method. It counts as functional. In outline:
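C3H10T1/2 or human MSC differentiated with IBMX/insulin/dexamethasone media containing 5, 10 or 20 µM compound. Cells stained with Oil red O (0.36% in 60% isopropanol, 20 min), dye extracted with isopropanol, absorbance read at 492 nm. n=3, mean ± SD, Student t test against MDI group.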

Test [5] relates to Syrian golden hamster. Kind of test: Induction of reverse cholestrol transport in high fat diet-induced dyslipidemia Syrian Golden hamster model assessed as increase in ABCA1 mRNA expression in eWAT at 100 mg/kg, po administered for 1 week by qRT-PCR analysis. The format is functional, organism-based. The following applies: Mesocricetus auratus.
Test [6] deals with 3T3-L1. The test is described as follows: Anti-adipogenic activity in mouse 3T3L1 pre-adipocytes in differentiation media assessed as reduction in lipid accumulation at 20 uM after 20 mins in presence of beta-catenin/TCF complex inhibitor FH353 by Oil Red O staining based microscopic method. It counts as functional, cell-based. In short, it runs like this: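 3T3-L1 adipocytes given 20 µM compound with or without 10 µM FH353 in differentiation media, then Oil red O stained. Imaged at 20x and 40x, representative of three independent experiments.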

The subject of test [7] is 3T3-L1. Kind of test: Upregulation of wnt3a protein expression in mouse 3T3L1 cells at 20 uM after 16 to 24 hrs by Western blot analysis. The format is functional, cell-based. In short, it runs like this:
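3T3-L1 cells given MDI with or without 20 µM; protein harvested at 16 and 24 hr. Lysates in ice-cold buffer with protease and phosphatase inhibitors were BCA-quantified, run on 8–12% SDS-PAGE, transferred to nitrocellulose and probed overnight at 4 °C. Detection by chemiluminescence, normalized to β-actin; three independent experiments.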

The subject of test [8] is Syrian golden hamster. Kind of test: Induction of reverse cholestrol transport in high fat diet-induced dyslipidemia Syrian Golden hamster model assessed as increase in LXR1alpha mRNA expression in liver at 100 mg/kg, po administered for 1 week by qRT-PCR analysis. The format is functional, organism-based. The following applies: Mesocricetus auratus.
Test [9] deals with 3T3-L1. Kind of test: Induction of Wnt5a mRNA expression in mouse 3T3L1 cells at 20 uM by qRT-PCR analysis. The format is functional, cell-based. In outline: (§1)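 3T3-L1 cells induced with MDI differentiation medium with or without 20 µM. RNA isolated with TRIzol and 500 ng reverse-transcribed to cDNA for real-time PCR. n=3 with triplicates, mean ± SD; one-way ANOVA with Bonferroni post-test.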

The species entered for test [10] is Mus musculus. Kind of test: Activation of Wnt3a/beta-catenin in differentiated mouse 3T3L1 cells assessed as down-regulation of C/EBPalpha protein expression at 20 uM after 16 to 24 hrs by Western blot analysis. In outline: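 3T3-L1 preadipocytes grown to confluence in high-glucose DMEM/10% FBS, then given differentiation media (0.5 mM IBMX, 5 µg/ml insulin, 250 nM dexamethasone) with or without 20 µM compound. Protein isolated at set time points, lysed with protease/phosphatase inhibitors, BCA-quantified, resolved by 8–12% SDS-PAGE, immunoblotted with ECL detection. β-actin loading control, densitometry normalized to actin, n=3.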

Test [11] is filed under the species Mus musculus. Kind of test: Activation of Wnt3a/beta-catenin in mouse 3T3L1 cells assessed as increase in SIRT1 mRNA expression at 20 uM by qRT-PCR analysis. It counts as cell-based. In outline:
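3T3-L1 cells differentiated with IBMX/dexamethasone/insulin media with or without 20 µM compound over the differentiation period. RNA extracted with TRIZOL, 500 ng reverse-transcribed to cDNA, then quantitative real-time PCR. Three independent experiments run in triplicate, mean ± SD, one-way ANOVA with Bonferroni posttest.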

Test [12] concerns 3T3-L1. Kind of test: Cell cycle arrest in mouse 3T3L1 cells assessed as accumulation at G1/S phase at 20 uM after 24 hrs in presence of beta-catenin/TCF complex inhibitor FH353 by propidium iodide-staining based flow cytometry. The format is functional. In short, it runs like this: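 3T3-L1 cells exposed to 20 µM with or without FH353 (10 µM) in differentiation medium for 16 and 24 hr. Cells fixed in ice-cold 70% ethanol, stained with PI (40 µg/ml, RNase A buffer, 30 min, room temperature) and analysed by flow cytometry; representative of three experiments.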

In test [13] the test system is C3H 10T1/2. Kind of test: Anti-adipogenic activity in mouse C3H10T1/2 cells assessed as reduction in lipid accumulation at early differentiation stage at 20 uM measured up to 3 days by Oil Red O absorbance method. It counts as functional, cell-based. In outline:
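3T3-L1 or C3H10T1/2 cells given 20 µM compound with differentiation media for different time periods. Oil red O stain extracted from accumulated lipid with isopropanol and absorbance read at 492 nm. n=3, mean ± SD, Student t test against MDI+ group.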

In test [14] the test system is Syrian golden hamster. Kind of test: Induction of reverse cholestrol transport in high fat diet-induced dyslipidemia Syrian Golden hamster model assessed as reduction in weight gain at 100 mg/kg, po administered for 1 week. The format is functional, organism-based. As to conditions: Mesocricetus auratus. In outline:
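Male Syrian Golden hamsters on 45% kCal HFD, dosed 100 mg/kg p.o. in 0.5% NaCMC for one week, 4 per group. Food intake and body weight recorded daily. At the end, animals were saline-perfused and liver and eWAT were excised and weighed. Paraffin sections stained with H&E and imaged at 20x.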

Test [15] deals with Syrian golden hamster. Kind of test: Anti-dyslipidemic activity in high fat diet-induced dyslipidemia Syrian Golden hamster model assessed as reduction in serum NEFA levels at 100 mg/kg, po administered for 1 week followed by overnight fasting post last dose. The format is functional, organism-based. The following applies: Mesocricetus auratus. In short, it runs like this:
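Male Syrian golden hamsters (8–10 wk, 100–120 g), 4 per group, given 45% kcal HFD for 4 days, then 100 mg/kg p.o. in 0.5% NaCMC daily for one week alongside HFD. Blood taken from retro-orbital plexus after overnight fast. TG, HDL, LDL, ALT, AST measured on a clinical bio-analyzer and NEFA by kit. Mean ± SEM, one-way ANOVA with Bonferroni.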

For test [16], the system named is 3T3-L1. Kind of test: Upregulation of wnt3a mRNA expression in mouse 3T3L1 cells at 20 uM by qRT-PCR analysis. The format is functional, cell-based. In outline:
as §1

The species named for test [17] is Mus musculus. Kind of test: Activation of Wnt3a/beta-catenin in mouse 3T3L1 cells assessed as down-regulation of FAS expression at 20 uM after 2 to 6 days in presence of FH353 by Western blot analysis. It counts as cell-based.

Turning to `Cc1ccc(S(=O)(=O)N(Cc2cn(Cc3cccc(F)c3F)nn2)Cc2cn(S(=O)(=O)c3ccc(C)cc3)c3ccccc23)cc1`, the result in test [1], in test [2], in test [4], in test [5], in test [7] and in [8] was Active. In addition, the outcome in test [10], in test [11], in test [13], in [14], in test [15] and in test [16] was Active. Besides, the result in test [3], in test [6], in test [9], in test [12] and in [17] was inactive.
